Experiment [1] has as its target T1, Angiotensin-converting enzyme (Oryctolagus cuniculus, UniProt P12822).
T1 sequence (P12822 whole entry): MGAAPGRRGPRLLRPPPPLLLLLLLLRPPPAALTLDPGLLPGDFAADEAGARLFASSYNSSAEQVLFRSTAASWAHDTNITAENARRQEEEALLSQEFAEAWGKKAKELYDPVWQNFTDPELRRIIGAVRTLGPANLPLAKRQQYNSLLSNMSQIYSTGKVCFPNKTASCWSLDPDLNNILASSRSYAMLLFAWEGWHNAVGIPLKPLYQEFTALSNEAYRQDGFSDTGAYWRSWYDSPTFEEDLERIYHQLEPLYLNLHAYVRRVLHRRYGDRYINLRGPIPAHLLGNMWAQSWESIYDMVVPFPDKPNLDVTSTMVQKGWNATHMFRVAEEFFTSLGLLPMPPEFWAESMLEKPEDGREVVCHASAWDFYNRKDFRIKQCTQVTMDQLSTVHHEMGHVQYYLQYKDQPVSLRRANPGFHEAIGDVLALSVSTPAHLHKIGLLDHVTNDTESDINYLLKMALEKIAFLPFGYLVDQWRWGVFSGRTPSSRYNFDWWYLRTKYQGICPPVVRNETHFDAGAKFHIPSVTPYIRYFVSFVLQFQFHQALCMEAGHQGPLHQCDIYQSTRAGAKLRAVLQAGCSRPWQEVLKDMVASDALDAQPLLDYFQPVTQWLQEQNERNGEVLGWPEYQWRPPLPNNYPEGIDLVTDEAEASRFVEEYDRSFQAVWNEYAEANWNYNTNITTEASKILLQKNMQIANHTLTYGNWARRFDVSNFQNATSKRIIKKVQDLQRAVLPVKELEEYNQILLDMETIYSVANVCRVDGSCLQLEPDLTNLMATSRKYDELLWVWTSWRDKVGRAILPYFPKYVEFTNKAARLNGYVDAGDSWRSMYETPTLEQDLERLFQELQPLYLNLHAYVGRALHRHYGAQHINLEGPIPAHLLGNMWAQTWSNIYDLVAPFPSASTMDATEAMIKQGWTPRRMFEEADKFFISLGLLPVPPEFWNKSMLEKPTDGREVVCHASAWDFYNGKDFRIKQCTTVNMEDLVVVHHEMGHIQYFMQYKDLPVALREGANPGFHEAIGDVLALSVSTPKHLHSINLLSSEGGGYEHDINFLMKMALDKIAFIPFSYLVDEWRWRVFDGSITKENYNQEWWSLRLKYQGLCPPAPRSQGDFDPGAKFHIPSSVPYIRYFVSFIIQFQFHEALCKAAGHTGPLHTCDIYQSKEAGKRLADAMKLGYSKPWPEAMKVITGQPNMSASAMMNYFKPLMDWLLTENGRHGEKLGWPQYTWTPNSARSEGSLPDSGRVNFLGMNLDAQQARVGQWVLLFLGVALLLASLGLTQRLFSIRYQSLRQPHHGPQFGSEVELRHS
The experiment is described as follows: In vitro inhibition of ACE (Angiotensin I converting enzyme) isolated from rabbit lung extract. The settings on record: read-out: I50. In a few lines:
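Enzyme source is rabbit lung extract; substrate hippuryl-L-histidyl-L-leucine (HHL); I50 reported.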

The target in a further experiment is T2, Neprilysin (Rattus norvegicus, UniProt P07861).
T2 sequence (P07861 whole entry): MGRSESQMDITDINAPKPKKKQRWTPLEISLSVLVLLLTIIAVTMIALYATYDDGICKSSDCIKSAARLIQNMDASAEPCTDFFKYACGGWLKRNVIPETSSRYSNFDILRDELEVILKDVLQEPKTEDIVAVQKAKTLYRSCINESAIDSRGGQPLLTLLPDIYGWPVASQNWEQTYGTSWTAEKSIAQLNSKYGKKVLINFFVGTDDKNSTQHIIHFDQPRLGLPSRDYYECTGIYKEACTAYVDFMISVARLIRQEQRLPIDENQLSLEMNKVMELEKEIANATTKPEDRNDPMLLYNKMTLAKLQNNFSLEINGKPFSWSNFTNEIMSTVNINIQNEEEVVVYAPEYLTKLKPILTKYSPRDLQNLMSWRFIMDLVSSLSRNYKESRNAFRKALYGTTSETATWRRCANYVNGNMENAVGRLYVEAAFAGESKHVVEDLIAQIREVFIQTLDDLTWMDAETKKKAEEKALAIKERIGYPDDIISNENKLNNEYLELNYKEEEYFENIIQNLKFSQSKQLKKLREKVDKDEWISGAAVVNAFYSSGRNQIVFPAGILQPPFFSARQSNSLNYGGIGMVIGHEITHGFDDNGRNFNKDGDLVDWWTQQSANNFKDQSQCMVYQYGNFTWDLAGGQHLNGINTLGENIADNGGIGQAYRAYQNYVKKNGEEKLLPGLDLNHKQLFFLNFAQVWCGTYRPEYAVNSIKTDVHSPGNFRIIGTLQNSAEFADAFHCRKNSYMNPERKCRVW
As to the kind of experiment: In vitro inhibition of neutral endopeptidase purified from rat kidney using fluorimetry assay. As to conditions: read-out: I50. The essentials:
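Enzyme from purified rat kidney; fluorometric read-out with dansyl-Gly-Phe-Arg as substrate; I50 reported.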

Experiment [2] relates to Rattus norvegicus. As to the kind of experiment: 50% inhibition of the AI pressor response in normotensive rat after intravenous administration at a dose 0.5 umol/kg. It is filed as functional.
Experiment [3] concerns Rattus norvegicus. The experiment is described as follows: % inhibition of AI pressor response at 60 minutes after intravenous administration of 0.5 micro mol/kg of compound in rat. It is filed as functional. In a few lines:
(§1)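 Normotensive rats given intravenous angiotensin I challenges to raise mean arterial pressure. Compound dosed intravenously at 0.5 μmol/kg. Pressor response measured before dosing (control) and at set times afterward. Percent change from the control response taken as % inhibition. Maximal response usually seen about 2 min after dosing.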

The test system of experiment [4] is Rattus norvegicus. As to the kind of experiment: % inhibition of AI pressor response at 120 minutes after intravenous administration of 0.5 micro mol/kg of compound in rat. It is filed as functional. In a few lines: as §1
Experiment [5] concerns Rattus norvegicus. As to the kind of experiment: % inhibition of AI pressor response at 2 minutes after intravenous administration of 0.5 micro mol/kg of compound in rat. Format: functional. The essentials:
as §1

In experiment [6] the test system is Rattus norvegicus. The experiment is described as follows: % inhibition of AI pressor response at 30 minutes after intravenous administration of 0.5 micro mol/kg of compound in rat. Format: functional. In a few lines: as §1
Experiment [7] relates to Rattus norvegicus. The experiment is described as follows: Decreased Mean arterial pressure (MAP) in rat after single oral dose of 30 umol/kg. Format: functional, Artery. In a few lines:
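Conscious sodium-depleted spontaneously hypertensive rats, n = 7 per group. Single oral dose of 30 μmol/kg (~12 mg/kg); vehicle 5% NaHCO3. Mean arterial pressure followed as change from pre-dose baseline over 24 h.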

pIC50: −log10 of the molar value.

As for `O=C(N[C@H]1CCS[C@H]2CCC[C@@H](C(=O)O)N2C1=O)[C@@H](S)Cc1ccccc1` [OMAPATRILAT], the results for the pIC50 (in experiment [1]; on Neprilysin) were 8.30 and 8.10, respectively. Also, the 50% effect level in the experiment on Rattus norvegicus [2] (ED50) was put at a dose of 0.07 µmol/kg. In addition, the Inhibition in the experiment on Rattus norvegicus [3] came to 60%; in the experiment with Rattus norvegicus [4], 58%; with Rattus norvegicus [5] it was 76%; with Rattus norvegicus [6] it was 66%. Also, the MAP with Rattus norvegicus [7] stood at 40 mmHg.
As for `O=C(N[C@H]1CCO[C@H]2CC[C@@H](C(=O)O)N2C1=O)[C@@H](S)Cc1ccccc1`, the pIC50 was 8.15 in experiment [1] and 7.59 at Neprilysin. Moreover, the ED50 in the experiment on Rattus norvegicus [2] came to 0.06 µmol/kg. Also, the Inhibition is on record as 3% in the experiment with Rattus norvegicus [3], 79% in the experiment on Rattus norvegicus [5] and 63% in the experiment with Rattus norvegicus [6].
Take `CCOC(C)=O.O=C(N[C@H]1CS[C@H]2CCC[C@@H](C(=O)O)N2C1=O)[C@@H](S)Cc1ccccc1`: the pIC50 in experiment [1] is 8.30; on Neprilysin, 7.38. For the same compound, in the experiment on Rattus norvegicus [2], the ED50 was found to be 0.23 µmol/kg. The Inhibition is reported as 78% in the experiment on Rattus norvegicus [5] and 3% with Rattus norvegicus [6].
For the compound `O=C(N[C@H]1CCC[C@H]2CCC[C@@H](C(=O)O)N2C1=O)[C@@H](S)Cc1ccccc1`, the Inhibition in the experiment with Rattus norvegicus [3] is 35%; in the experiment with Rattus norvegicus [4] it was 11%; in the experiment with Rattus norvegicus [5], 71%; in the experiment on Rattus norvegicus [6], 65%.
As to `CCC(=O)O[C@@H](O[P@](=O)(CCCCc1ccccc1)CC(=O)N1C[C@H](C2CCCCC2)C[C@H]1C(=O)O)C(C)C` [FOSINOPRIL], in the experiment with Rattus norvegicus [7], the MAP was 20 mmHg.
In the case of `O=C(N[C@H]1CCC[C@H]2CC[C@@H](C(=O)O)N2C1=O)[C@@H](S)Cc1ccccc1`, the figures for the Inhibition in the experiment on Rattus norvegicus [3], in the experiment on Rattus norvegicus [5] and in the experiment on Rattus norvegicus [6] were 3%, 75% and 34%, respectively.
With `CCOC(C)=O.O=C(N[C@H]1CCO[C@H]2CCC[C@@H](C(=O)O)N2C1=O)[C@@H](S)Cc1ccccc1`, the pIC50 in experiment [1] was 8.10; at Neprilysin it was 8.05. Also, the ED50 in the experiment with Rattus norvegicus [2] came out at 0.05 µmol/kg. The Inhibition is listed as 83% with Rattus norvegicus [5] and 3% in the experiment with Rattus norvegicus [6].
As to `O=C(N[C@H]1CCS[C@H]2CC[C@@H](C(=O)O)N2C1=O)[C@@H](S)Cc1ccccc1`, the pIC50 (in experiment [1]; at Neprilysin) was 8.40 throughout. The 50% effect level in the experiment on Rattus norvegicus [2] (ED50) was put at a dose of 0.03 µmol/kg. Besides, the Inhibition came out at 60% with Rattus norvegicus [3], 25% in the experiment on Rattus norvegicus [4], 82% in the experiment with Rattus norvegicus [5] and 76% with Rattus norvegicus [6].

For the origin of these results see ChEMBL document CHEMBL1130034, “Dual metalloprotease inhibitors: mercaptoacetyl-based fused heterocyclic dipeptide mimetics as inhibitors of angiotensin-converting enzyme and neutral endopeptidase” (J Med Chem, 1997).
